The RNAGym collection of RNA variant scans (doi:10.1126/science.aae0568)
Variants at the floor of the assay were thinned out.

B1: tRNA (parent)
chain: GUUCCGUUGGCGUAAUGGUAACGCGUCUCCCUCCUAAGGAGAAGACUGCGGGUUCGAGUCCCGUACGGAACG

Variants of: B1
Assay: yeast fitness relative to wild type (ratio to wild type); higher = fitter; tRNA-Arg(CCU), competitive growth, 37 C, YPD
In short: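 Variants of the tRNA-Arg(CCU) gene were chemically synthesised with a 3% per-site mutation rate across 69 sites and placed at the native genomic locus in Saccharomyces cerevisiae. Six parallel replicates of the pooled strains were competed in YPD at 37°C for 24 hours, and gene amplicons from the start and end populations were read by 100-nucleotide paired-end sequencing. Darwinian fitness relative to wild type was derived from changes in genotype frequencies. Genotypes required ≥ 100 starting reads, and estimates < 0.5 were set to 0.5.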

| Variant | yeast fitness |
| --- | --- |
| GUUCUGUUGGCGUAAUGGUAACGCGUCUCCCUCCUAAGGAGAAGACUACGCGUUCGAGUCCCGUACGGAACG [C5U G48A G51C] | ≤ 0.5 |
| GUUCUGUUGGCGUAAUGGUAACGCGUCUCCCUCCUAAGGAGAAGACUGCAGGUUCGAGUCCCGUAAGGAACG [C5U G50A C66A] | ≤ 0.5 |
| GUUCUGUUGGCGUAAUGGUAACGCGUCUCCCUCCUAAGGAGAAGACUGCAGGUUCGAGUCCCGUAUGGAACG [C5U G50A C66U] | 0.637 |
| GUUCUGUUGGCGUAAUGGUAACGCGUCUCCCUCCUAAGGAGAAGACUGCAGGUUCGAGUCCCAUACGGAACG [C5U G50A G63A] | 0.608 |
| GUUCUGUUGGCGUAAUGGUAACGCGUCUCCCUCCUAAGGAGAAGACUGCCGGUUCGAGUCCCGUACGGAACG [C5U G50C] | 0.699 |
| GUUCUGUUGGCGUAAUGGUAACGCGUCUCCCUCCUAAGGAGAAGACUGCCGGUUCGAGUCCCGUACGGAUCG [C5U G50C A70U] | 0.575 |
| GUUCUGUUGGCGUAAUGGUAACGCGUCUCCCUCCUAAGGAGAAGACUGCCCGUUCCAGUCCCGUACAGAACG [C5U G50C G51C G56C G67A] | ≤ 0.5 |
| GUUCUGUUGGCGUAAUGGUAACGCGUCUCCCUCCUAAGGAGAAGACUGCCGGUUCGAGUCCCGUACAGAACG [C5U G50C G67A] | ≤ 0.5 |
| GUUCUGUUGGCGUAAUGGUAACGCGUCUCCCUCCUAAGGAGAAGACUGCGAGUUCAAGUCCCGUCCGGAACG [C5U G51A G56A A65C] | ≤ 0.5 |
| GUUCUGUUGGCGUAAUGGUAACGCGUCUCCCUCCUAAGGAGAAGACUGCGCGUUAGAGUCCUGUUCGGUACG [C5U G51C C55A C62U A65U A69U] | ≤ 0.5 |
| GUUCUGUUGGCGUAAUGGUAACGCGUCUCCCUCCUAAGGAGAAGACUGCGGAUUCGAGUCCCGUACGGAACG [C5U G52A] | 0.697 |
| GUUCUGUUGGCGUAAUGGUAACGCGUCUCCCUCCUAAGGAGAAGACUGCGGAUUCGAGUCCCGUAUGGAACG [C5U G52A C66U] | 0.584 |
| GUUCUGUUGGCGUAAUGGUAACGCGUCUCCCUCCUAAGGAGAAGACUGCGGAUUCGAGUCCCCUACGGAACG [C5U G52A G63C] | ≤ 0.5 |
| GUUCUGUUGGCGUAAUGGUAACGCGUCUCCCUCCUAAGGAGAAGACUGCGGCUUCGAGUCCCGUAUGGAACG [C5U G52C C66U] | 0.57 |
| GUUCUGUUGGCGUAAUGGUAACGCGUCUCCCUCCUAAGGAGAAGACUGCGGGUUCAAGUCCCGUUCGGAACG [C5U G56A A65U] | 0.854 |
| GUUCUGUUGGCGUAAUGGUAACGCGUCUCCCUCCUAAGGAGAAGACUGCGGGUUCGAAUCUCGUACGGAGCG [C5U G58A C61U A70G] | 0.797 |
| GUUCUGAUGGCGUGAUGGUAACGCGUCUCCCUCCUAAGGAGAAGACUGCGGGUUCGAGUCCCGUACGGAACG [C5U U7A A14G] | 0.538 |
| GUUCUGAUGGCGUAAUGGUAACGCGUCUCCCUCCUAAGGAGAAGGCUGCGGGUUCGAGUCCCGUACAGAACG [C5U U7A A45G G67A] | ≤ 0.5 |
| GUUCUGAUGGCGUAAUGGUAACGCGUCUCCCUCCUAAGGAGAAGACUGCGGGUUCGAGUCCCGUCCGGAACG [C5U U7A A65C] | 0.64 |

| Variant | yeast fitness |
| --- | --- |
| GUUCUGAUGGCGUAAUGGUAACGCGUCUCACUCCUAAGGAGAAGACUGCGGGUUCGACUCCCGUACGGAACG [C5U U7A C30A G58C] | 0.543 |
| GUUCUGAUGGCGUAAUGGUAACGCGUCUCCCUCUUAAGGAGAAGACUGCGGGUUCAAGUCCCGUACAGAACG [C5U U7A C34U G56A G67A] | ≤ 0.5 |
| GUUCUGAUGGCGUAAUGGUAACGCGUCUCCCUCCUAAGGAGAAGACUGCGGGUUCGAGUCCAGUACGGGGCG [C5U U7A C62A A69G A70G] | ≤ 0.5 |
| GUUCUGAUGACGUAAUGGUAACGCGUCUCCCUCCUAAGGAGAAGACUCCGGGUUCGAGUCCCGUACGGAACG [C5U U7A G10A G48C] | ≤ 0.5 |
| GUUCUGCUGGCGUAAUGGUAACGCGUCUCCCUCCUAAGGAGAAGCCUGCGGGUUCGAGUCCCGUACGGAACG [C5U U7C A45C] | 0.74 |
| GUUCUGCUGGCGUAAUGGUAACGAGUCUCCCUCCUAAGGAGAAGACUGCGGGUUCGAGUCUCGUACGGAACG [C5U U7C C24A C61U] | ≤ 0.5 |
| GUUCUGCUGGCGUAAUGGUAACGGGUAUCCCUCCUAAGGAGAAGACUGCGGGUUCGAGUCCCGUACGGAACG [C5U U7C C24G C27A] | ≤ 0.5 |
| GUUCUGCUGGCGUAAUGGUAACGCGUCUCCCUCCUAAGGAGAAGACUGCGGGUUCGAGUCCCGUACGCAACG [C5U U7C G68C] | ≤ 0.5 |
| GUUCUGCUGGCGUAAUGGUAACGCGCCCGCCUCAUAAGGAGAAGACUGCGGGUUCGAGUCCCGUACGGAACG [C5U U7C U26C U28C C29G C34A] | 0.659 |
| GUUCUGGUGGCGUGAUGGUAACGCGUCUCACUCCUAAGGAGAAGACUGCGGGUUCGAGUCCCGUCCGGAACG [C5U U7G A14G C30A A65C] | 0.704 |
| GUUCUGGUGGCGUAAUGGUAACGCGUCUCCCUCCUAAGGGGAAGACUGCGGGUUCGUGUCCCGUACGGAACG [C5U U7G A40G A57U] | ≤ 0.5 |
| GUUCUGGUGGCGUAAUGGUAACGCGUCUCACUCCUAAGGAGAAGACUGCGGGUUCGAGUCCCGUCCGGAACG [C5U U7G C30A A65C] | 1.07 |
| GUUCUGGUGGCGUAAUGGUAACGCGUCUCUCUCCUAAGGAGAAGACUGCGCGUUCGAGUCACGUACGGAACG [C5U U7G C30U G51C C61A] | ≤ 0.5 |
| GUUCUGUAGGCGUAAUGGUAACGCGUCUCCCUCCUAAGGAGAAGACUGCGGGUUCGAGUCCCGUACGGAACG [C5U U8A] | 0.632 |
| GUUCUGUAGGCGUAAUGGUAGCGCGUCUCCCUCCUAAGGAGAAGACUGUGGGUUCGAGUCCCCUACGGAACG [C5U U8A A21G C49U G63C] | ≤ 0.5 |
| GUUCUGUAGGCGUAAUGGUAACGCGUCUCCCUCCUAAGGAGAAGACUGCGGGUUCGAGUCCCGUUCGGAACG [C5U U8A A65U] | ≤ 0.5 |
| GUUCUGUAGGCGUAAUGGUAACGCGUCUCCCUCCUAAGGAGAAGACUGCGGGUUCGAGUCUCGUACGGAACG [C5U U8A C61U] | 0.548 |
| GUUCUGUAGGCGUAAUGCUAACACGUCUCCCUCCUAAGGAGAAGACUGCGGGUUCGAGUCCCGUACGGAACG [C5U U8A G18C G23A] | ≤ 0.5 |
